Assay results published in ChEMBL document CHEMBL1777776, “Identification of 2-mercaptohexanoic acids as dual inhibitors of 5-lipoxygenase and microsomal prostaglandin E₂ synthase-1” (Bioorg Med Chem, 2011).
Active and inactive are the calls of the source. No cut-off for these calls is given here.

Legend:
[1] = target: T1, Polyunsaturated fatty acid 5-lipoxygenase (Homo sapiens) (UniProt P09917); assay: Inhibition of human recombinant 5-lipoxygenase expressed in Escherichia coli BL21 assessed as enzyme product formation using arachidonic acid as substrate at 1 uM after 10 mins by RP-HPLC analysis
T1 sequence (whole entry): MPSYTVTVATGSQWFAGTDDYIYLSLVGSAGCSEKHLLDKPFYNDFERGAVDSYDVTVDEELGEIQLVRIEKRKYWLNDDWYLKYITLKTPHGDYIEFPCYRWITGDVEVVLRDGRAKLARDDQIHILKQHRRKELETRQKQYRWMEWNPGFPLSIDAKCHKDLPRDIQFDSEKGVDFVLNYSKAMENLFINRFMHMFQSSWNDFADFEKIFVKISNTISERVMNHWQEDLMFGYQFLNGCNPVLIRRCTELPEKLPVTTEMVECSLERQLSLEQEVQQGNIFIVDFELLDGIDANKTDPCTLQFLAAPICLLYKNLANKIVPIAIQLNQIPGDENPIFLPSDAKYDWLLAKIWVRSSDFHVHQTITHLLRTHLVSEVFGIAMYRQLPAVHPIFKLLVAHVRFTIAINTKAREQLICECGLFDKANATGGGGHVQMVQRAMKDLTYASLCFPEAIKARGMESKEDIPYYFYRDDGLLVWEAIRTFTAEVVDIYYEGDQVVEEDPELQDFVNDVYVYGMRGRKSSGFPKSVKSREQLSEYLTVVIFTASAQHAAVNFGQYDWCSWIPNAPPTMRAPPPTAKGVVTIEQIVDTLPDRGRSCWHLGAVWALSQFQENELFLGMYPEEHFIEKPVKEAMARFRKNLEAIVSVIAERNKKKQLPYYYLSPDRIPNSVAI
Summary of the method: (§1)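 Human 5-LO expressed in E. coli BL21 (pT3-5LO), affinity-purified and used at once. 0.5 µg enzyme in 1 ml PBS/EDTA with 1 mM ATP preincubated with compound 5–10 min at 4 °C, then warmed 30 s at 37 °C. Reaction started with 2 mM CaCl₂ and AA (routinely 20 µM), with or without 1 µM 13(S)-HpODE. Run 10 min at 37 °C, stopped with ice-cold methanol, products analysed by HPLC. Washout: 10-fold dilution (10 to 1 µM).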

[2] = target: T2, Polyunsaturated fatty acid 5-lipoxygenase (Homo sapiens, UniProt P09917); assay: Inhibition of 5-lipoxygenase in A23187-stimulated human PMNL assessed as enzyme product formation preincubated 15 mins by RP-HPLC analysis in presence of exogenous arachidonic acid
T2 sequence (P09917 whole entry): T1 sequence (whole entry)
Summary of the method: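 Freshly isolated human PMNL (5 × 10⁶/ml PGC buffer: PBS pH 7.4, 1 mg/ml glucose, 1 mM CaCl₂) preincubated with compound 15 min at 37 °C. Stimulated with 2.5 µM A23187 plus exogenous AA for 10 min at 37 °C. Stopped with methanol, PGB₁ added as internal standard, lipoxygenase products analysed by HPLC. Mean of n = 3–5.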

[3] = target: T2, Polyunsaturated fatty acid 5-lipoxygenase; assay: Inhibition of human recombinant 5-lipoxygenase expressed in Escherichia coli BL21 assessed as enzyme product formation using arachidonic acid as substrate after 10 mins by RP-HPLC analysis; summary of the method: as §1
[4] = target: T3, Prostaglandin G/H synthase 2 (Homo sapiens) (UniProt P35354); assay: Inhibition of human recombinant COX2 assessed as residual activity at 10 uM after 5 mins
T3 sequence (whole entry): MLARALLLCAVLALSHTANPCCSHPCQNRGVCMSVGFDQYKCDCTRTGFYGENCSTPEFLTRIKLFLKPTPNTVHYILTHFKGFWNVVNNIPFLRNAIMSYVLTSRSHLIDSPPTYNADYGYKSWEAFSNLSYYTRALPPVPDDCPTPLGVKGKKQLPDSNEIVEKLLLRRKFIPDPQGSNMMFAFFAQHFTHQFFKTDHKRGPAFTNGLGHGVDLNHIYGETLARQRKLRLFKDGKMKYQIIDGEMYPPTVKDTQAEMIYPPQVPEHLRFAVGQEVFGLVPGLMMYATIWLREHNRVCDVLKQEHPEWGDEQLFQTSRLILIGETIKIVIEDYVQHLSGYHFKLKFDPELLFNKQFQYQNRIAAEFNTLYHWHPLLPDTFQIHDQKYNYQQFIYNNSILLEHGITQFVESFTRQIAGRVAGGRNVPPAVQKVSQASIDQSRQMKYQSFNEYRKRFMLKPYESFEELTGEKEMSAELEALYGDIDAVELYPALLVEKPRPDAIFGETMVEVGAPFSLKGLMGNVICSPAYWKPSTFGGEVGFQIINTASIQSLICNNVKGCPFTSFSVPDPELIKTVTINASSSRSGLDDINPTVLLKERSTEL
Summary of the method: (§2)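 Ovine COX-1 (50 units) or human recombinant COX-2 (20 units) in 1 ml 100 mM Tris pH 8 with 5 mM glutathione, 5 µM haemoglobin and 100 µM EDTA. Preincubated with 10 µM compound 5 min at 4 °C, warmed 60 s at 37 °C. Started with AA (5 µM for COX-1, 2 µM for COX-2), run 5 min at 37 °C. 12-HHT extracted and analysed by HPLC. n = 3.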

[5] = target: T4, Prostaglandin G/H synthase 1 (Ovis aries) (UniProt P05979); assay: Inhibition of ovine COX1 assessed as residual activity at 10 uM after 5 mins; summary of the method: as §2
T4 sequence (whole entry): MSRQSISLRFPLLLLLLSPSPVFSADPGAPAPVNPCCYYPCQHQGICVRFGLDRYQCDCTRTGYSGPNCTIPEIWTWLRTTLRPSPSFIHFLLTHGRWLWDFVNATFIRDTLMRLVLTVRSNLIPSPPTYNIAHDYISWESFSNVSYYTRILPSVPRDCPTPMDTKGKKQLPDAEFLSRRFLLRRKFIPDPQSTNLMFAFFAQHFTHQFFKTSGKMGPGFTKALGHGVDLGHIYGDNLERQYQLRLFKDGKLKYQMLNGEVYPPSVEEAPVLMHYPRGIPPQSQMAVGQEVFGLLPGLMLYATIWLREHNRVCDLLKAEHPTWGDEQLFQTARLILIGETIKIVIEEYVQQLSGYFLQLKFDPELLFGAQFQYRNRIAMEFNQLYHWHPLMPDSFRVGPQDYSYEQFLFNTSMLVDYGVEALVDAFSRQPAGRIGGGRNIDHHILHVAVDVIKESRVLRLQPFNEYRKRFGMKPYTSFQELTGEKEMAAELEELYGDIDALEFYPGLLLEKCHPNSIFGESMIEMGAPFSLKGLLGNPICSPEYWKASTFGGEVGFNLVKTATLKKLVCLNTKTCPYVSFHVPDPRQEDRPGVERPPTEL

[6] = target: T5, Prostaglandin E synthase (Homo sapiens, UniProt O14684); assay: Inhibition of mPGES-1 in human IL-1beta-stimulated A549 cell microsomes assessed as reduction of PGE2 formation from PGH2 after 15 mins; design: species or system Microsome
T5 sequence (O14684 whole entry): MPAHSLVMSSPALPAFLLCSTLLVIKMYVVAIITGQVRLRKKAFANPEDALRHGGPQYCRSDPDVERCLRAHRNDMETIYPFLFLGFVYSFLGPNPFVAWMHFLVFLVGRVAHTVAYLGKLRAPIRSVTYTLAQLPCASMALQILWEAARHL
Summary of the method: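 Microsomes from A549 cells stimulated 72 h with IL-1β (1 ng/ml), diluted to 50 µg/ml in 0.1 M potassium phosphate pH 7.4 with 2.5 mM glutathione. Preincubated with compound (1% DMSO final) 15 min at 4 °C. Reaction started with 20 µM PGH₂, run 1 min at 4 °C, stopped with FeCl₂/citric acid containing 11β-PGE₂; PGE₂ quantified. Mean of n = 3–5.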

[7] = system: A549; assay: Cytotoxicity against human A549 cells assessed as cell viability at 10 uM after 16 hrs by MTT assay; format: cell-based; details: a549, 5 h, in the assay text read “5 hrs” for “16 hrs”
Summary of the method: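 A549 cells plated at 4 × 10⁴ cells per well, incubated 16 h at 37 °C, 5% CO₂, then exposed to 10 µM compound or DMSO (≤0.3% final) for 5 h. MTT added for 4 h, formazan solubilized with SDS in 20 mM HCl, absorbance at 595 nm read relative to vehicle-treated cells.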

Structure (SMILES)	inhibition [1]	IC50 [2] [nM]	IC50 [3] [nM]	inhibition [4]	inhibition [5]	IC50 [6] [nM]	Activity [7]
CC(C)c1ccc2c(c1)c(SC(C)(C)C)c(CC(C)(C)C(=O)O)n2Cc1ccc(Cl)cc1	inactive						
CCCCC(Sc1ccc(OCCCOc2cccc3c2CCCC3)cc1)C(=O)O (configuration not stated)		1400	4500	inactive	inactive	2200	Non-toxic
